Assay [1] is filed under the species Rattus norvegicus. Nature of the assay: Percent maximal analogue response relative to phenylephrine =100%. Format: functional. In a few lines: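 Rat aorta (α1) contraction. The maximal response to each analogue is expressed as percent of the maximal response to the reference agonist phenylephrine (phenylephrine = 100%). Mean ± SEM, N = 4.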
The target of assay [2] is T1, Adrenergic receptor alpha-1 (Rattus norvegicus, UniProt P15823+P23944+P43140).
T1 sequence (P15823 whole entry): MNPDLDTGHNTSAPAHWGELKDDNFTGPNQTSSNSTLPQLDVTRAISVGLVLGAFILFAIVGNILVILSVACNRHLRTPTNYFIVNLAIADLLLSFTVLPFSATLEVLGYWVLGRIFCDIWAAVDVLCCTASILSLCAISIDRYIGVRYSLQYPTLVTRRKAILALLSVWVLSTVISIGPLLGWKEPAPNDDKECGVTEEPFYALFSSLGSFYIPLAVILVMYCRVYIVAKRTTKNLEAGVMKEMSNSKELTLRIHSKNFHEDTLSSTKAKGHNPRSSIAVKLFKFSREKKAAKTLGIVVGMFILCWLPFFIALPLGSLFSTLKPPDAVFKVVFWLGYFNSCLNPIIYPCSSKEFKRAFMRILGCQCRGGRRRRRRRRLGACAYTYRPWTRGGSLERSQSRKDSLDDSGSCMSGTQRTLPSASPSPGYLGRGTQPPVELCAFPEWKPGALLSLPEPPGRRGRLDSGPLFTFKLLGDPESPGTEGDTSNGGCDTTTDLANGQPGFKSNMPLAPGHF
T1 sequence (P23944 whole entry): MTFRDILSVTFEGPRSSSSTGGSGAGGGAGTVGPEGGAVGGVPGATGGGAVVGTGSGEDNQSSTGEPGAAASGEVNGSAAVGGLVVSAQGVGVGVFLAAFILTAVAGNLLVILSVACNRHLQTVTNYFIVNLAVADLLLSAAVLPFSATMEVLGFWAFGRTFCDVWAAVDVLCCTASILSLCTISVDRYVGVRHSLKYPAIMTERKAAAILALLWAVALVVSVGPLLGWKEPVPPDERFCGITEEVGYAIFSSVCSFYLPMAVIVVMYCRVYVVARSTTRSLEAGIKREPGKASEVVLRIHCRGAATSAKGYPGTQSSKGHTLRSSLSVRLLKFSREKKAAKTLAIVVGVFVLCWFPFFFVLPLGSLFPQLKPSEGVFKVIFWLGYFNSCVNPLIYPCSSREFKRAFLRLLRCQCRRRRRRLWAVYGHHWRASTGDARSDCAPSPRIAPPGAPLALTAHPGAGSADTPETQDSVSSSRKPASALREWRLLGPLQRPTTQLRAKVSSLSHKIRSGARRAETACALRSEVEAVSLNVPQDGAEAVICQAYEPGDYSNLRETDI
T1 sequence (P43140 whole entry): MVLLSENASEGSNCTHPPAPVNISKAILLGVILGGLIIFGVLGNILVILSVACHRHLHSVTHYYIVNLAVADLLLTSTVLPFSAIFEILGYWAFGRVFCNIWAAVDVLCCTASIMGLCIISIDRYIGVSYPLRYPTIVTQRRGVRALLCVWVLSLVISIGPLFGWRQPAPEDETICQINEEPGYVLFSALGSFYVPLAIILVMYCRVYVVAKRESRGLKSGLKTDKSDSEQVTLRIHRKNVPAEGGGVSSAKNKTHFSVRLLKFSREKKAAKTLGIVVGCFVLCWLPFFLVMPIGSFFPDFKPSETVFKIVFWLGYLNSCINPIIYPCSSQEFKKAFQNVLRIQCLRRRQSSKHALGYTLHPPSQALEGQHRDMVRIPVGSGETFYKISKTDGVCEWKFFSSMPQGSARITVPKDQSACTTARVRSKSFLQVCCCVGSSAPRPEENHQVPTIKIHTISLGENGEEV
Nature of the assay: Compound was evaluated for Adrenergic activity against Alpha-1 adrenergic receptor from rat aorta.

Assay [3] can be described thus: Potency ratio is defined as IC50(medetomidine)/IC50(compound). In a few lines: (§1)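 Platelet-rich plasma from drug-free human volunteers (no medication for 10 days) treated with 1 mM aspirin. Inhibitors added at various concentrations 1 min before epinephrine. Read-out is primary-wave aggregation. […] Potency ratio = IC50 of medetomidine / IC50 of analogue.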
Assay [4] deals with T2, Adrenergic receptor alpha-2 (Homo sapiens, UniProt P08913+P18825+P18089).
T2 sequence (P08913 whole entry): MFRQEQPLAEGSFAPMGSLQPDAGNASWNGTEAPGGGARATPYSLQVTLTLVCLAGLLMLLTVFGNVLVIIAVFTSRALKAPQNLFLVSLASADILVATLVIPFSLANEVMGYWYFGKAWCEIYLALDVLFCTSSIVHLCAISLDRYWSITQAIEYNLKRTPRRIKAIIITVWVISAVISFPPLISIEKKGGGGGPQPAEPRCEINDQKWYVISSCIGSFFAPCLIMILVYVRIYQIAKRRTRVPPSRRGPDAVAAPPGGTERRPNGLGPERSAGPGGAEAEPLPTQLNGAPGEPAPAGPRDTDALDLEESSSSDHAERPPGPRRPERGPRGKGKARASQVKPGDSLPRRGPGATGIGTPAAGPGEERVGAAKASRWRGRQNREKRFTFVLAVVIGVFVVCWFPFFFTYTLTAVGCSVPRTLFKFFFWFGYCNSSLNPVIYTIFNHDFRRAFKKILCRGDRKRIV
T2 sequence (P18825 whole entry): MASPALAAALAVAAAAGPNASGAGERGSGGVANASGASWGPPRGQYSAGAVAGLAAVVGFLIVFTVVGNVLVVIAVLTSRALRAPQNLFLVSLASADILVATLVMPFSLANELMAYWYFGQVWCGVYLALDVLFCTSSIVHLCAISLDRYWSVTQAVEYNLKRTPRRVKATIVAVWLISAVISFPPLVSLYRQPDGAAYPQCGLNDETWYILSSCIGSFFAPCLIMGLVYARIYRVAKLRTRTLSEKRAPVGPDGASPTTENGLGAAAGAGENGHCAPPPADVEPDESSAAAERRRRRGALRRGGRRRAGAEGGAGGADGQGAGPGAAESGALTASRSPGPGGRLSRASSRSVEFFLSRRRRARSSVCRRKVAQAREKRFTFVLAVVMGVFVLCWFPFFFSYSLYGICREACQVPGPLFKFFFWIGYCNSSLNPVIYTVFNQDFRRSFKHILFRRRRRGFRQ
T2 sequence (P18089 whole entry): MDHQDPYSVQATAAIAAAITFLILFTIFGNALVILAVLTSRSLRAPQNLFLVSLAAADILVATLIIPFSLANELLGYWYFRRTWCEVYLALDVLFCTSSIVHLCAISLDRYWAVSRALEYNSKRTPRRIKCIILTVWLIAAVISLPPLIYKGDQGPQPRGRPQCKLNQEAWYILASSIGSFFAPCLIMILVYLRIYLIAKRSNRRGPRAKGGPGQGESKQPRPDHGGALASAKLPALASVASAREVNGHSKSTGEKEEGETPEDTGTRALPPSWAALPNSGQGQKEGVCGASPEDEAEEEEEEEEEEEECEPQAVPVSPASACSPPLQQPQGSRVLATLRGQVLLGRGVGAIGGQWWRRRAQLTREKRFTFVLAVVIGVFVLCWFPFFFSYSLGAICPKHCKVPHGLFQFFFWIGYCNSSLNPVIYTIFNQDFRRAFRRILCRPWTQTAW
Nature of the assay: Compound was evaluated for Adrenergic activity against Alpha-2 adrenergic receptor in human platelets. In a few lines: as §1

The nature of assay [5]: Potency ratio is defined as EC50 (medetomidine) / EC50 (compound).
For assay [6], the species on record is Rattus norvegicus. Briefly: Molar concentration of analogue which shifts concentration curve of phenylephrine to the right by 2-fold (0.3 log units). Format: functional. The method, boiled down: (§2)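 Rat aorta (α1) antagonism. KB is the molar analogue concentration that shifts the phenylephrine concentration-response curve 2-fold (0.3 log units) to the right. Derived by computerized analysis of the concentration-response data.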

The target in assay [7] is Adrenergic receptor alpha-1 (Rattus norvegicus) (UniProt P15823+P23944+P43140). Briefly: Molar concentration towards Alpha-1 adrenergic receptor which shifts concentration curve of phenylephrine to the right by 2-fold (0.3 log units). The method, boiled down:
as §2

Assay [8] has as its target T2, Adrenergic receptor alpha-2. Nature of the assay: Compound was tested for Adrenergic activity against Alpha-2 adrenergic receptor from rat aorta. Type of assay: tissue-based.

Nine compounds from ChEMBL document CHEMBL1125381, “Synthesis and alpha-adrenergic activities of 2- and 4-substituted imidazoline and imidazole analogues” (J Med Chem, 1992) can be followed below.

The structures appear in SMILES notation.

In general, EC50 refers to the midpoint of the concentration-response curve. Read a high EC50 as a less potent agent. Broadly, the IC50 is the concentration needed to halve the response being measured. A lower IC50 goes with inhibition by little substance.

For `Cc1cccc(C(C)c2c[nH]cn2)c1C.Cl` (stereo not given) [MEDETOMIDINE HYDROCHLORIDE], the Max in the assay filed under Rattus norvegicus [1] was found to be 42%. In addition, the EC50 in assay [2] was determined as 310 nM.

As to `CC(C1=NCCN1)c1cccc2ccccc12.Cl` (stereo not given), the Potency ratio in assay [3] is 0.24; in assay [5], 0.57. This compound also registered a Max in the assay listed under Rattus norvegicus [1] of 62%. The compound also registered an IC50 in assay [4] of 0.014 nM.

Turning to `CC(C1=NCCN1)c1ccc2ccccc2c1.Cl` (stereo not given), the Potency ratio in assay [3] came out at 0.21. Besides, in the assay listed under Rattus norvegicus [6], the KB came to 0.26 µM. The IC50 in assay [4] worked out at 0.016 nM.

Turning to `CC(c1ncc[nH]1)c1cccc2ccccc12.Cl` (stereo not given), the values for the Potency ratio in assay [3] and in assay [5] were 0.013 and 0.04, respectively. Besides, the Max in the assay listed under Rattus norvegicus [1] is 40%. This compound also registered an IC50 in assay [4] of 0.26 nM.

`CC(c1ccc2ccccc2c1)c1c[nH]cn1.Cl` (stereo not given): the Potency ratio in assay [3] is 0.028. The same compound gave an IC50 in assay [4] of 0.12 nM. Moreover, the Kb in assay [7] amounted to 68 nM.

On to `CC(c1c[nH]cn1)c1cccc2ccccc12.Cl` (stereo not given), for which the Potency ratio is 0.97 in assay [3] and 1.6 in assay [5]. In addition, the IC50 in assay [8] stood at 0.0034 nM. In addition, the Max in the assay filed under Rattus norvegicus [1] worked out at 27%. In assay [2], the EC50 was found to be 200 nM.

As to `CC(c1ccc2ccccc2c1)c1ncc[nH]1.O=C(O)C(=O)O` (stereo not given), in assay [3], the Potency ratio is 0.0054. For the same compound, in the assay filed under Rattus norvegicus [6], the KB is 1.5e-06 µM. In assay [4], this compound registered an IC50 of 0.61 nM.

In the case of `Cl.c1ccc2c(Cc3ncc[nH]3)cccc2c1`, the Potency ratio in assay [3] was 0.097; in assay [5], 1.6. In the assay listed under Rattus norvegicus [1], this compound returned a Max of 56%. In assay [2], this compound displayed an EC50 of 200 nM. Also, the IC50 in assay [4] was 0.034 nM.

`Cl.c1ccc2c(CC3=NCCN3)cccc2c1` [NAPHAZOLINE HYDROCHLORIDE]: the Max in the assay filed under Rattus norvegicus [1] stood at 68%.
